Measured values pooled from the literature.
Protocols differ between the studies behind these lines.
Target: Maternal embryonic leucine zipper kinase (MELK, Homo sapiens, UniProt Q14680)

`CC(=O)N1CCC(c2ccc(C(=O)NC3=NCCN3)cc2C(F)(F)F)CC1` gave a remaining binding of 100% (cell-free assay, competition with immobilised ligand; 1 µM).
`c1cncc(-c2cccc(Nc3nccc(NC4CCCCC4)n3)c2)c1` has a remaining binding of 84% (binding, competition with immobilised ligand; 10 µM).
For `CN(C)c1nccc(-c2cnc3ncccn23)n1`, the remaining binding was 100% (binding; 1 µM).
`CC1=C(C#N)[C@@H](c2ccc3[nH]nc(C)c3c2)C(C#N)=C(c2ccc(Cl)cc2)N1` gave a remaining binding of 100% (cell-free assay, competition with immobilised ligand; 1 µM).
For `O=C(NCCCN1CCOCC1)c1ccc(Nc2nccc(-c3cc4ccccc4s3)n2)cc1`, the remaining binding was 100% (binding, competition with immobilised ligand; 1 µM).
`COc1ccc2c(c1)O[C@H](c1ccc(OC)c(OC)c1)C[C@@H]2NC(=O)C1(c2ccc3c(c2)OC(F)(F)O3)CC1` has a remaining binding of 78% (cell-free assay, competition with immobilised ligand; 1 µM).
The remaining binding of `CN(CCCC(F)(F)F)c1nccc(-c2cnn3ncccc23)n1` is reported as 94% (binding; 1 µM).
`O=C(NCCCN1CCOCC1)c1ccc(Nc2ncc(Cl)c(-c3ccc(Cl)s3)n2)cc1` gave a remaining binding of 69% (binding, competition with immobilised ligand; 1 µM).
`CC(=O)C1=C(C)N(c2cccc(C(F)(F)F)c2)C(=O)N[C@@H]1c1ccc(C#N)nc1` has a remaining binding of 88.2% (cell-free assay, competition with immobilised ligand; 1 µM).
`CN(c1nccc(-c2cnn3ncccc23)n1)C1CC1` gave a remaining binding of 73% (binding; 1 µM).
With `COc1cnc(Nc2cccc(S(N)(=O)=O)c2)nc1N1CCN(c2ccccc2)CC1` the remaining binding was 88% (binding, competition with immobilised ligand; 1 µM).
The remaining binding of `Cc1cnc(Nc2ccc(C(=O)N3CCC(N4CCCC4)CC3)cc2)nc1-c1cc2ccccc2s1` is reported as 81% (binding, competition with immobilised ligand; 1 µM).
The remaining binding of `CNC(=O)[C@@H]1CC[C@@H](n2c(-c3ccc4cnccc4c3)nc3ccc(C(=O)NCc4cccc(C(N)=O)c4)cc32)C1` is reported as 78% (binding, competition with immobilised ligand; 1 µM).
`C=CC(=O)N1CCC(C(=O)NCC(=O)N2CCN(c3nc(-c4cnc(N)nc4C(F)F)nc(N4CCOCC4)n3)CC2)CC1` gave a remaining binding of 100% (binding, competition with immobilised ligand; 1 µM).
`Cc1cnn2ncc(-c3ccnc(N(C)C)n3)c2c1` has a remaining binding of 100% (binding; 1 µM).
With `Cc1c(NC(=O)c2cc(C(N)=O)nc3cc(F)ccc23)c(C(F)(F)F)nn1Cc1ccc(C#N)cc1` the remaining binding was 90% (cell-free assay, competition with immobilised ligand; 1 µM).
For `CN(C)c1nccc(-c2cnn3ncccc23)n1`, the remaining binding was 71% (binding; 1 µM).
For `O=S(=O)(NC1CCC(c2cc(F)ccc2F)(S(=O)(=O)c2ccc(Cl)cc2)CC1)C(F)(F)F` (stereo not shown), the remaining binding was 69% (cell-free assay, competition with immobilised ligand; 1 µM).
`C[C@@H]1CCN(c2nccc(-c3cnn4ncccc34)n2)C1` has a remaining binding of 48% (binding; 1 µM).
`O=C(NCC1CCOCC1)c1n[nH]cc1NC(=O)c1c(F)cccc1F` gave a remaining binding of 69% (binding, competition with immobilised ligand; 1 µM).
`COc1ccnn2ncc(-c3ccnc(N(C)C)n3)c12` has a remaining binding of 100% (binding; 1 µM).
For `O=C(NCCCC1CCCCC1)c1ccc(CNC(=O)c2cnn(-c3ccccc3)c2C(F)(F)F)cc1`, the remaining binding was 80% (cell-free assay, competition with immobilised ligand; 0.1 µM).
